High-throughput results: PubChem, The Scripps Research Institute Molecular Screening Center
GPR7 antag: GPR7 receptor antagonists, primary screen, cell-based, fluorescence, single concentration | Neuropeptides B/W receptor type 1 (Homo sapiens), P48145 | GPR7-expressing cells, fluorescence antagonist assay | inhibition, % at 4.4 µM | 290,000 tested, 1.1% active; in the data active means inhibition above about 16%, passing the limit was not always enough;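 further: cells stimulated with the agonist NPW; 0% = agonist with vehicle and 100% = vehicle without agonist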
Target sequence (P48145 whole entry, looked up): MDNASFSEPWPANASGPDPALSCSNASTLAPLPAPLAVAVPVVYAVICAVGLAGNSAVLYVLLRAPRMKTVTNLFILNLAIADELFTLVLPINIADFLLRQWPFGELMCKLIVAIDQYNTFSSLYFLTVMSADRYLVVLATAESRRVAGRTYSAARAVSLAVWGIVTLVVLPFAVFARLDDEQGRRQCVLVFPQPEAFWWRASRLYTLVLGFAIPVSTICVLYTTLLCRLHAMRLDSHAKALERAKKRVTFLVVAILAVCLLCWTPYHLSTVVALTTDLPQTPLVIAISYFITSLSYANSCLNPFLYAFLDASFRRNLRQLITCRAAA
DNA FID counter: compounds displacing fluorescent DNA intercalator, primary screen, artefact control for HCV NS3 helicase inhibitor project, biochemical, FID fluorescence; DNA fluorescent intercalator displacement; inhibition, % at 7.9 µM; 290,000 tested, 0.17% active; AID 1845, 2009; in the data active means inhibition above about 37%;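 further: 0% = vehicle and 100% = reference compound; higher means more ethidium bromide displaced from hairpin DNA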
EBNA-1 inhibitor: EBNA-1 DNA-binding inhibitors, primary screen, biochemical, fluorescence polarization. 300,000 tested, 0.34% active. AID 1950, 2009. inhibition, % at 14.8 µM; in the data active means inhibition above about 28%
HCV NS3 hel inh: inhibitors of HCV NS3 helicase, primary screen, biochemical, Cy5 molecular beacon fluorescence | inhibition, % at 10.9 µM | AID 1800, 2009 | 290,000 tested, 0.56% active | NS3 helicase DNA unwinding;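 active means inhibition above the mean of all tested compounds plus 3 SD, set per campaign, cut at about 35% in these data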;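 further: 0% = DMSO wells and 100% = thioflavine S control wells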
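Control set: DMSO versus 110 µM thioflavine S; Material: NS3 helicase fragment of HCV; Measured by: Cy5 fluorescence at 0 and 60 min, beacon hairpin quenching; Read-out basis: percent inhibition from t60/t0 fluorescence ratio; Times: reaction time 60 min, 25 °C; Repeats: single replicate; Compound dosing: single dose, 10.9 µM nominal final, DMSO 0.8% final.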
ZTA counter: blocks Epstein-Barr virus ZTA, an EBNA-1 counter-screen; P03206; ZTA-DNA binding, fluorescence polarization; inhibition, % at 11 µM; 320,000 tested, 0.15% active; AID 2234; in the data active means inhibition above about 33%
Target sequence (P03206 whole entry, looked up): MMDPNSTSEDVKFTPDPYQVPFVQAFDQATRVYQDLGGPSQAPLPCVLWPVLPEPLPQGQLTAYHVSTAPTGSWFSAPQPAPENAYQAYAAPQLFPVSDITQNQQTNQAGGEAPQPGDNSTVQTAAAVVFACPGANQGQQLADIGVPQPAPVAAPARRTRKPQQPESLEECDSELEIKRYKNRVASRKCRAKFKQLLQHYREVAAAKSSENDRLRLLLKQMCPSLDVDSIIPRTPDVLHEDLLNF
GPR7 antag conf: GPR7 receptor antagonists, confirmation, cell-based, fluorescence, single concentration | inhibition, % at 4.4 µM | GPR7-expressing cells, calcium fluorescence antagonist mode | 2,400 tested, 52% active | shares compounds with GPR7 antag; in the data active means inhibition above about 24%;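 further: stimulated with the GPR7 agonist NPW; 0% = agonist plus vehicle and 100% = vehicle alone without agonist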
MCHR1 antagonist: MCHR1 antagonists in cells, counter-screen for GPR7 antagonist project, cell-based, fluorescence, human; MCHR1-expressing cells, fluorescence antagonist assay; inhibition, % at 4.4 µM; AID 2148, 2009; 2,400 tested, 62% active; shares compounds with GPR7 antag; in the data active means inhibition above about 22%;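 further: 0% = vehicle with agonist and 100% = vehicle without agonist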
Numbers without * were called inactive; · = no result given. An excerpt weighted towards active compounds, which were near 2% of everything screened.

SMILES | GPR7 antag | DNA FID counter | EBNA-1 inhibitor | HCV NS3 hel inh | ZTA counter | GPR7 antag conf | MCHR1 antagonist
CC(C)n1cc(NC(=O)c2cc(-c3ccccc3)on2)cn1 | 24.3* | -24.2 | 3.5 | 10.0 | 12.7 | 14.3 | 30.0*
c1ccc(Cn2ncc3c(NCc4ccco4)ncnc32)cc1 | 4.0 | -7.1 | -7.8 | -7.1 | -13.5 | · | ·
COc1ccc(/C=C/c2ccc3cccc(O)c3n2)c(OC)c1OC | 32.5* | -20.3 | -9.0 | 3.7 | -15.5 | 20.3 | 62.0*
Cc1ccc(C)c(N2CCN(C(=O)CCC(=O)Nc3nnc(C(F)(F)F)s3)CC2)c1 | -10.6 | -36.2 | 0.6 | -5.0 | 14.3 | · | ·
CC(=O)c1ccc(N2CCN(C(=O)c3ccc(C(=O)c4ccccc4)cc3)CC2)cc1 | · | · | · | · | -3.7 | · | ·
CCCCN(C)C1=CC2=CC(=C(C#N)C#N)CCC2CC1 (stereo unspecified) | 75.3* | -2.7 | 13.5 | 3.8 | 8.3 | 102.6* | 109.5*
CCCCCCCCC[n+]1cccc2c3ccccc3ccc21 | 75.1* | 29.7 | -19.9 | -80.8 | -16.7 | 80.2* | 80.4*
COC(=O)[C@@]1(Cc2ccc(F)cc2)[C@H]2c3cc(C(=O)N(C)C)n(Cc4ccccc4)c3C[C@H]2CN1C(=O)c1ccccc1 | · | -38.5 | 3.9 | -11.6 | -4.8 | · | 17.9
CCCN(CC(=O)Nc1ccccc1OC)C(=O)c1ccc2[nH]c3c(c2c1)CC(C)CC3 (stereo unspecified) | · | · | · | · | 2.7 | · | ·
FC(F)(F)c1cccc(-c2nc3nc(Cl)c(Cl)nc3[nH]2)c1 | 25.1* | 12.7 | -9.7 | 8.6 | 3.5 | 37.3* | 47.8*
COc1ccc2cc([C@H](C)C(=O)N(C)Cc3ccccc3N3CCCC3)ccc2c1 | 27.9* | -31.7 | -6.7 | -11.9 | 12.5 | 3.7 | 49.8*
Cc1c(C(=O)O)cccc1-c1ccc(/C=C2/NC(=O)N(c3ccccc3)C2=O)o1 | -3.4 | -19.9 | 4.8 | 11.1 | -15.2 | · | ·
COc1ccc(-c2[nH]ncc2/C=N\NC(=O)c2cccs2)cc1OC | -11.3 | -27.9 | · | -0.5 | · | · | ·
COc1ccc(C(=O)NCc2nnc(SCC(=O)NCCc3ccccc3)o2)cc1 | 24.5* | -28.5 | -18.1 | 12.9 | 6.1 | -14.8 | 8.5
COc1ccc(-n2c(=O)[nH]c3cc(C(=O)NCCc4ccc(Cl)cc4)ccc3c2=O)cc1OC | 35.5* | -11.8 | 25.4 | 4.5 | -2.7 | 36.2* | 59.8*
CCOC(=O)c1c(NC(=O)C2COc3ccccc3O2)sc2c1CC(C)(C)NC2(C)C (stereo unspecified) | 23.5* | 43.5* | 0.5 | -77.2 | 9.2 | 31.8* | 37.8*
O=C1COc2ccc(S(=O)(=O)N3CCC(C(=O)NCc4ccccc4)CC3)cc2N1 | -4.6 | -19.6 | 3.2 | 1.4 | 15.6 | · | ·
CCCN(C(=O)CCNC(=O)c1ccc(Cl)cc1)c1c(N)n(Cc2ccccc2)c(=O)[nH]c1=O | · | · | · | · | -17.2 | · | ·
CCCCCCCCCCCCCCCC[n+]1cccc2ccccc21 | 11.2 | 14.6 | -0.5 | -71.8 | 28.1 | · | ·
O=C(O)c1cc(S(=O)(=O)NC(Cc2c[nH]c3ccccc23)C(=O)O)ccc1Cl (stereo unspecified) | -9.4 | -11.9 | 6.4 | 8.2 | 7.5 | · | ·
Nc1ccc(-c2c3ccc(=O)cc-3oc3cc(O)ccc23)cc1C(=O)O | 29.4 | -21.4 | 1.6 | 2.8 | 8.1 | · | ·
COc1cc(C2c3[nH]c4ccccc4c3C[C@@H]3C(=O)N(Cc4ccco4)CC(=O)N23)cc(OC)c1OC (stereo partly specified) | 16.7 | -47.5 | 11.3 | -14.6 | 6.8 | · | ·
C/C(=N\NC(=O)c1ccc(-n2cnnn2)cc1)c1ccc(Cl)cc1 | · | · | · | · | -14.2 | · | ·
Cc1ccccc1OC(C)C(=O)N1CCC(Cc2ccccc2)CC1 (stereo unspecified) | 27.7* | -43.2 | -1.9 | -6.0 | -24.7 | 18.6 | 36.5*
Cc1ccc(S(=O)(=O)CCC(=O)OCC(=O)c2c(C)[nH]c3ccccc23)cc1 | -5.4 | -12.7 | -4.2 | -12.8 | -5.7 | · | ·
SMILES | GPR7 antag | DNA FID counter | EBNA-1 inhibitor | HCV NS3 hel inh | ZTA counter | GPR7 antag conf | MCHR1 antagonist
C=CCSc1nsc(NC(=O)Nc2ccc(F)cc2)n1 | 35.6* | 1.6 | -5.9 | 2.9 | 0.8 | 61.3* | 61.0*
O=C(Nc1cccnc1)c1cc(-c2ccccc2)on1 | 2.5 | -7.8 | 2.9 | -9.5 | -4.3 | · | ·
CN(Cc1cccs1)C(=O)CCc1c[nH]c2ccccc12 | -5.2 | -10.4 | 3.5 | -3.6 | -4.5 | · | ·
c1ccc(-n2ncc3c(NCc4ccco4)ncnc32)cc1 | 24.4* | -3.3 | -5.7 | -6.8 | -9.9 | 47.5* | 43.8*
CC(C)Cn1c(SC(C)C(=O)NC2CC2)nnc1-c1ccccc1F (stereo unspecified) | · | · | · | · | 1.5 | · | ·
S=C(NCCN1CCCCC1)Nc1ccc(Br)cc1 | 37.7* | 21.1 | -0.1 | 2.8 | -12.4 | 9.1 | 12.8
Cn1c(=O)c2c(nc(CN3CCc4ccccc4C3)n2Cc2cccc(Cl)c2)n(C)c1=O | 23.9* | -17.2 | 1.3 | -14.1 | -0.5 | 20.0 | 13.3
Fc1ccc(-[n+]2nc(Nc3ccccc3)sc2-c2cccc(Cl)c2Cl)cc1 | -5.1 | -12.4 | -2.2 | 31.4 | -16.6 | · | ·
Cc1nc(NC(=O)CSc2nccn2C)sc1C(=O)N(C)C | -9.2 | -6.3 | -2.7 | 2.9 | 2.0 | · | ·
COc1ccc(NS(=O)(=O)c2cccc(C(=O)NCC(c3ccc(F)cc3)N3CCOCC3)c2)cc1 (stereo unspecified) | 30.6* | -19.9 | -4.6 | -3.5 | 8.9 | 27.4* | 10.7
Cc1ccc(C2c3[nH]c4ccccc4c3C[C@H]3C(=O)N(c4ccccc4C(=O)NCCN4CCOCC4)C(=O)N23)cc1 (stereo partly specified) | 28.4* | 25.3 | -11.6 | -58.0 | 4.2 | 7.1 | 21.7*
COc1ccccc1NC(=O)C1CCCN(S(=O)(=O)c2ccc3c(c2)CC(C)N3C(C)=O)C1 (stereo unspecified) | -7.0 | -44.9 | -2.0 | 2.9 | -10.4 | · | ·
COCc1ccc(CN2CCC(C(=O)Nc3cccc(-c4cscn4)c3)CC2)o1 | -9.8 | 0.9 | -3.8 | -3.4 | -4.7 | · | ·
c1ccc(COc2ccccc2CNC2CCCC2)cc1 | 13.0 | 10.0 | -5.7 | 2.3 | -2.9 | · | ·
CCOc1ccc(N/C(N)=N/c2nc(C)cc(C)n2)cc1 | 98.8* | -4.4 | -20.1 | -7.7 | 3.6 | 93.6* | 97.4*
Cc1ccc(OCCn2cc(C(=S)N3CCCC3)c3ccccc32)cc1C | 27.3* | -14.3 | -5.7 | -2.1 | -20.7 | 29.1* | 67.7*
CCN(c1ccccc1)S(=O)(=O)c1ccc(C(=O)N(CCCN(C)C)c2nc3cc4c(cc3s2)OCO4)cc1 | 19.2 | 29.9 | 8.9 | -41.6 | 8.7 | · | ·
CCOc1ccc(-n2c(-c3ccc(Br)cc3)c[n+]3c2CCCCC3)cc1 | 28.8* | 22.6 | -12.5 | -20.0 | 1.2 | 39.2* | 35.7*
Cc1cc(C)c2oc(C(=O)N(Cc3ccccc3)c3ccccn3)cc(=O)c2c1 | 26.2* | -6.9 | 6.6 | 27.3 | 1.7 | -8.7 | 15.8
COC(C(=O)N1CCC(n2nccc2NC(=O)C2CC2)CC1)c1ccccc1 (stereo unspecified) | 5.4 | -6.6 | 0.7 | 4.8 | -15.7 | · | ·
COc1ccc(C(OCC(O)CNCCc2ccccc2)c2ccc(OC)cc2)cc1 (stereo unspecified) | 61.3* | 40.5* | · | -38.9 | · | 34.6* | 53.2*
